From PMC4674360 (Molecular cancer therapeutics, 2015)
“Also recorded” adds a separate entry of the source. Read-outs that look alike come from different tables or passages of the source.

What was measured:
[1] = 26 (veliparib); ref 48 (E7016); cited from earlier work
[2] = test system: GBM12 orthotopic xenografts; assay: GBM12 orthotopic xenograft survival; format: in vivo, mice; details: TMZ 50 mg/kg, rucaparib 1 mg/kg days 1-5 every 28 days × 3 cycles, placebo 16 days, p = 0.88
GBM12 flank xenografts = assay: GBM12 flank xenograft tumor regrowth delay; format: in vivo, mice; details: TMZ 50 mg/kg days 1-5, rucaparib 1 mg/kg days 1-5, three 28 day cycles, placebo 32 days
GBM22 = details: cited from earlier work
[3] = molecular target: T1, murine Breast Cancer Resistance Protein (BCRP1) (Mus musculus, UniProt Q7TMS5); assay: In vitro intracellular accumulation in BCRP1-overexpressing MDCKII cells; format: in vitro ADME; details: rucaparib 2 −M, prazosin 0.39 nM, 60 minutes at 37°C, mean ± SD, n = 5-6
T1 sequence (Q7TMS5 1-657): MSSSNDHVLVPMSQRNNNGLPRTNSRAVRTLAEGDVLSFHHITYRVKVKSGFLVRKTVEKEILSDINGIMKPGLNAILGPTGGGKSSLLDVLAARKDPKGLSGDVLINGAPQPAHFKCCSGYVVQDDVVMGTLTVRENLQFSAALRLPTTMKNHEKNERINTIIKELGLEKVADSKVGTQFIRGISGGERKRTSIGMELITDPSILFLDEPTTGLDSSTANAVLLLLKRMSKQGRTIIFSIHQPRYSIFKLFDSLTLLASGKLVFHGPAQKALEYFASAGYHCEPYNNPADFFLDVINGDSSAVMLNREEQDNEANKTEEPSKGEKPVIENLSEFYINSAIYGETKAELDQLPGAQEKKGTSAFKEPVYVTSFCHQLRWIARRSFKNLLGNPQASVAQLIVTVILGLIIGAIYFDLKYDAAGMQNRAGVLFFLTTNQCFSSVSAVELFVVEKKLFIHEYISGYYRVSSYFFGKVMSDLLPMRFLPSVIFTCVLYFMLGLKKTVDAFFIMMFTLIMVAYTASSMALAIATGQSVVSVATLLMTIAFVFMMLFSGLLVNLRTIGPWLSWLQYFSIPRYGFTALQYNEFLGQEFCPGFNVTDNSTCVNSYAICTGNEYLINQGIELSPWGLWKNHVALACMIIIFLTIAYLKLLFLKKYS
How it was run: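 MDCKII cells (vector control or murine Bcrp1-transfected) were seeded at 2 x 10^5/well and grown to 80% confluence. After washing in serum-free buffer, cells were preincubated 30 min ± 0.2 µM Ko143. They were then exposed to 2 µM test compound or 0.39 nM prazosin (substrate control) for 60 min at 37°C. Uptake was stopped with cold PBS and cells lysed in 1% Triton X-100. Intracellular drug was measured by LC-MS/MS and normalised to BCA protein; mean ± SD, n = 5-6.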

[4] = test system: GBM14, GBM43, GBM59 intracranial xenografts; assay: Other orthotopic primary GBM xenograft lines, survival; format: in vivo, mice; details: three other primary GBM xenograft lines
How it was run: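 Patient-derived GBM lines were kept by serial passage in mice and implanted intracranially. Mice with established tumours were randomised, 10 per group, to four arms: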

[5] = Steady-state brain distribution in wild-type and Mdr1a/b-/-Bcrp1-/- mice; format: in vivo, FVB mice
How it was run: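 FVB wild-type and Mdr1a/b-/-Bcrp1-/- mice received the test compound for 48 h by intraperitoneal osmotic minipump at 5 µg/hr (pump stock 5 mg/mL in DMSO). Plasma and whole brain were flash-frozen. Brain was homogenised in 5% BSA, samples spiked with dasatinib internal standard and extracted in ethyl acetate, then assayed by positive-mode LC-MS/MS. Brain-to-plasma ratio reported as mean ± SD, n=4.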

[6] = Tolerability of chronic rucaparib with TMZ; format: in vivo, mice; details: IP, with 50 mg/kg PO TMZ
PARP = PARP enzymatic activity in tissue homogenates after a single dose; format: in vivo, mice
[7] = MALDI mass spectrometric imaging of drug distribution; format: in vivo, mice; details: thirty minutes after single 10 mg/kg IP dose
How it was run: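 Tumour-bearing mice got one 10 mg/kg IP dose and were euthanised 30 min later. Brain, liver and tumour were snap-frozen; 12 µm cryosections went onto ITO slides, with sister sections for H&E. DHB matrix was sprayed on (160 mg/mL in methanol/0.2% TFA 70:30). Imaging used a 12 T FT-ICR MS, positive ion mode, m/z 100-2500, 250 shots per spot, 80 µm pixels (brain, liver) and 100 µm (flank tumour).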

[8] = format: in vivo, mice; details: for half-life: mouse, 1 mg/kg
How it was run: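 Mice with orthotopic GBM12 xenografts got a single 1 mg/kg intraperitoneal dose. Plasma, liver and brain (tumour-injected and contralateral hemispheres) were collected and flash-frozen at 0, 60, 120, 360 and 1440 min after dosing. Drug levels were measured by LC-MS; values are the mean of 2 or 3 mice per time point.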

PDGF-driven glioma = details: higher drug delivery into brain in knockout mice; cited from earlier work
GL261 tumors = details: cited from earlier work
[9] = 60 minutes, single 1 mg/kg dose

C[C@]1(c2nc3c(C(N)=O)cccc3[nH]2)CCCN1 [veliparib]
blood brain barrier penetration [1]: significantly penetrate the blood brain barrier

Cn1nnc2c(C(N)=O)ncn2c1=O [TMZ, temozolomide]
median survival [2]: 68 days
Median time for tumor to exceed a 1000 mm^3 size endpoint (GBM12 flank xenografts): 86 days

C=CCn1c(=O)c2cnc(Nc3ccc(N4CCN(C)CC4)cc3)nc2n1-c1cccc(C(C)(C)O)n1 [MK-1775]
sensitizing effect combined with temozolomide, flank models (GBM22; flank models): significant sensitizing effects
sensitizing effect combined with temozolomide, GBM22 (GBM22; orthotopic GBM22 (contrasted with flank)): no sensitizing effect

O=c1[nH]nc2c3c(cccc13)Oc1ccc(CN3CCC(O)CC3)cc1-2 [E7016]
blood brain barrier penetration [1]: significantly penetrate the blood brain barrier

COc1cc2nc(N3CCN(C(=O)c4ccco4)CC3)nc(N)c2cc1OC [prazosin]
intracellular accumulation in BCRP1-overexpressing cells [3]: 16.8±1.4 % of control

CNCc1ccc(-c2[nH]c3cc(F)cc4c3c2CCNC4=O)cc1 [rucaparib]
potentiation of TMZ by rucaparib [4]: did not potentiate TMZ
Kp at 48 h ([5]; FVB, mouse, brain, ip, 5 µg/hr, brain to plasma ratio at steady state, Mdr1a/1b-/-;Bcrp1-/- (TKO) mice, 48-hour intraperitoneal infusion at 5 −g/hr, mean ± SD, n=4): 1.61 ± 0.25
increase in the brain-to-plasma ratio in knockout versus wild-type mice ([5]; Mdr1a/b-/-Bcrp1-/- knockout mice): ~20 fold
intracellular accumulation in BCRP1-overexpressing cells [3]: 14.5±5.2 % of control
highest dose tolerated for chronic administration [6]: 1 mg/kg
PARP activity in normal brain (contralateral hemisphere) (PARP; by 360 minutes after injection): recovered to baseline
PARP activity in liver (PARP; reduced for several hours after single 1 mg/kg dose): 5 % of baseline
PARP activity in tumor-injected hemisphere (PARP; remained suppressed at this level for 24 hours, single 1 mg/kg dose): 50 % of baseline
rucaparib distribution in flank tumors by MALDI-MSI ([7]; GBM12 flank, n=2): homogeneous and high-level accumulation
rucaparib distribution in orthotopic tumors by MALDI-MSI ([7]; GBM12 orthotopic, n=3): no appreciable rucaparib signal
rucaparib distribution in normal brain by MALDI-MSI ([7]; adjacent normal brain, 10 mg/kg): no appreciable rucaparib signal; also recorded: below the limit of detection
concentration in contralateral brain hemisphere [8, 9]: 0.08 −M
concentration in liver [8, 9]: 11.05 −M
concentration in tumor-injected hemisphere [8, 9]: 0.35 −M
concentration in tumor-injected hemisphere ([8]; 6 hours, single 1 mg/kg dose): 0.23 −M
levels in normal brain ([8]; by 360 minutes after injection, single 1 mg/kg dose): undetectable
half-life ([8]; plasma, ip): 1.5 h
half-life ([8]; tumor-injected brain hemisphere, intraperitoneal): 13 h
maximum plasma concentration relative to Cmax in humans (times lower) ([8]; single 1 mg/kg dose in mice versus human Cmax of ref 12): about four-five

Cc1nc(Nc2ncc(C(=O)Nc3c(C)cccc3Cl)s2)cc(N2CCN(CCO)CC2)n1 [dasatinib]
survival of tumor-bearing Mdr1a/b-/-Bcrp1-/- knockout mice compared to wild-type mice (PDGF-driven glioma): significant improvement in survival

Cc1ccc2c(=O)c3cccc(CC(=O)O)c3oc2c1C [DMXAA, 5,6-dimethylxanthenone-4-acetic acid]
effect on survival with intracranial GL261 tumors (GL261 tumors; intracranial): no survival extension
effect on subcutaneous GL261 tumors (GL261 tumors; subcutaneous): significantly delayed tumor growth
